Experimental data taken from ChEMBL document CHEMBL1629649, “Multiple regulatory pathways associated with high-level ciprofloxacin and multidrug resistance in Salmonella enterica serovar enteritidis: involvement of RamA and other global regulators” (2009).
≈ marks a conversion by molar mass, not a printed value.

How the values were obtained:
Assay type in all cases: functional, Salmonella enterica subsp. enterica serovar Enteritidis
[1] = tested on: Salmonella enteritidis; assay: Antimicrobial activity against acrB::aph-deficient ciprofloxacin-resistant Salmonella enterica serovar enteritidis isolate 104-cip harboring gyrA D87Y,S83F mutant gene by Etest
Outline: (§1)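 Deletions (acrB, marA, soxS or ramA) were moved from SL1344 mutants into the isolates by P22 phage transduction. Transductants were selected on LB agar with 50 µg/ml kanamycin, and insertion of the kanamycin resistance gene was confirmed by PCR. MICs were then determined by Etest.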

[2] = tested on: Salmonella enteritidis; assay: Antimicrobial activity against Salmonella enterica serovar enteritidis isolate 5408 harboring gyrA D87Y mutant gene by Etest
[3] = tested on: Salmonella enteritidis; assay: Antimicrobial activity against ciprofloxacin-resistant Salmonella enterica serovar enteritidis isolate 5408-cip harboring gyrA D87Y, gyrB E466D, parE V461G mutant gene by Etest
[4] = tested on: Salmonella enteritidis; assay: Antimicrobial activity against marA::aph-deficient ciprofloxacin-resistant Salmonella enterica serovar enteritidis isolate 104-cip harboring gyrA D87Y,S83F mutant gene by Etest; outline: as §1
[5] = tested on: Salmonella enteritidis; assay: Antimicrobial activity against Salmonella enterica serovar enteritidis isolate 104-cip harboring gyrA D87Y,S83F mutant gene by Etest
[6] = tested on: Salmonella enteritidis; assay: Antimicrobial activity against acrB::aph-deficient ciprofloxacin-resistant Salmonella enterica serovar enteritidis isolate 5408-cip harboring gyrA D87Y, gyrB E466D, parE V461G mutant gene by Etest; outline: as §1
[7] = tested on: Salmonella enteritidis; assay: Antimicrobial activity against ramA::aph-deficient ciprofloxacin-resistant Salmonella enterica serovar enteritidis isolate 5408-cip harboring gyrA D87Y, gyrB E466D, parE V461G mutant gene by Etest; outline: as §1
[8] = tested on: Salmonella enteritidis; assay: Antimicrobial activity against Salmonella enterica serovar enteritidis isolate 104 harboring gyrA D87Y mutant gene by Etest
[9] = tested on: Salmonella enteritidis; assay: Antimicrobial activity against soxS::aph-deficient ciprofloxacin-resistant Salmonella enterica serovar enteritidis isolate 104-cip harboring gyrA D87Y,S83F mutant gene by Etest; outline: as §1
[10] = tested on: Salmonella enteritidis; assay: Antimicrobial activity against Salmonella enterica serovar enteritidis isolate CUH52 by Etest
[11] = tested on: Salmonella enteritidis; assay: Antimicrobial activity against acrB::aph-deficient Salmonella enterica serovar enteritidis isolate 5408 harboring gyrA D87Y mutant gene by Etest; outline: as §1
[12] = tested on: Salmonella enteritidis; assay: Antimicrobial activity against Salmonella enterica serovar enteritidis isolate 58 harboring gyrA D87Y mutant gene by Etest
[13] = tested on: Salmonella enteritidis; assay: Antimicrobial activity against acrB::aph-deficient Salmonella enterica serovar enteritidis isolate 104 harboring gyrA D87Y mutant gene by Etest; outline: as §1
[14] = tested on: Salmonella enteritidis; assay: Antimicrobial activity against Salmonella enterica serovar enteritidis isolate NCTC 13349 by Etest
[15] = tested on: Salmonella enteritidis; assay: Antimicrobial activity against Salmonella enterica serovar enteritidis isolate CUH48 by Etest
[16] = tested on: Salmonella enteritidis; assay: Antimicrobial activity against ciprofloxacin-resistant Salmonella enterica serovar enteritidis isolate 104-cip harboring gyrA gene by Etest
Outline: (§2)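 Wild-type alleles of the target genes were carried on plasmids and introduced into the ciprofloxacin-selected mutants by electrotransformation. Transformants were selected on LB agar with 50 µg/ml kanamycin at 37°C overnight. Quinolone MICs of the transformants were read by Etest strips alongside those of the parent and mutant strains.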

[17] = tested on: Salmonella enteritidis; assay: Antimicrobial activity against ciprofloxacin-resistant Salmonella enterica serovar enteritidis isolate 5408-cip harboring parE gene gyrA D87Y, gyrB E466D mutant gene by Etest; outline: as §2
[18] = tested on: Salmonella enteritidis; assay: Antimicrobial activity against acrB::aph-deficient Salmonella enterica serovar enteritidis isolate 51 harboring gyrA D87Y mutant gene by Etest; outline: as §1
[19] = tested on: Salmonella enteritidis; assay: Antimicrobial activity against Salmonella enterica serovar enteritidis isolate 51 harboring gyrA D87Y mutant gene by Etest
[20] = tested on: Salmonella enteritidis; assay: Antimicrobial activity against Salmonella enterica serovar enteritidis isolate 5408 harboring gyrA gene by Etest
[21] = tested on: Salmonella enteritidis; assay: Antimicrobial activity against acrB::aph-deficient Salmonella enterica serovar enteritidis isolate CUH60 harboring gyrA D87Y mutant gene by Etest; outline: as §1
[22] = tested on: Salmonella enteritidis; assay: Antimicrobial activity against Salmonella enterica serovar enteritidis isolate 54 harboring gyrA D87Y mutant gene by Etest
[23] = tested on: Salmonella enteritidis; assay: Antimicrobial activity against Salmonella enterica serovar enteritidis isolate 104 harboring gyrA gene by Etest
[24] = tested on: Salmonella enteritidis; assay: Antimicrobial activity against ciprofloxacin-resistant Salmonella enterica serovar enteritidis isolate 5408-cip harboring gyrA gene, gyrB E466D, parE V461G mutant gene by Etest; outline: as §2
[25] = tested on: Salmonella enteritidis; assay: Antimicrobial activity against acrB::aph-deficient Salmonella enterica serovar enteritidis isolate 4931 harboring gyrA D87Y mutant gene by Etest; outline: as §1
[26] = tested on: Salmonella enteritidis; assay: Antimicrobial activity against Salmonella enterica serovar enteritidis isolate CUH60 harboring gyrA D87Y mutant gene by Etest
[27] = tested on: Salmonella enteritidis; assay: Antimicrobial activity against ciprofloxacin-resistant Salmonella enterica serovar enteritidis isolate 5408-cip harboring gyrB gene gyrA D87Y, parE V461G mutant gene by Etest; outline: as §2
[28] = tested on: Salmonella enteritidis; assay: Antimicrobial activity against Salmonella enterica serovar enteritidis isolate 4931 harboring gyrA D87Y mutant gene by Etest

CN(C)[C@@H]1C(O)=C(C(N)=O)C(=O)[C@@]2(O)C(O)=C3C(=O)c4c(O)cccc4[C@@](C)(O)[C@H]3C[C@@H]12 [TETRACYCLINE]
MIC [1]: 0.25 µg/mL (≈ 0.563 µM) | MIC [2]: 1 µg/mL (≈ 2.25 µM) | MIC [3]: 1.5 µg/mL (≈ 3.38 µM) | MIC [4]: 1.5 µg/mL (≈ 3.38 µM) | MIC [5]: 12 µg/mL (≈ 27 µM) | MIC [6]: 0.094 µg/mL (≈ 0.212 µM) | MIC [7]: 1 µg/mL (≈ 2.25 µM) | MIC [8]: 1 µg/mL (≈ 2.25 µM) | MIC [9]: 0.75 µg/mL (≈ 1.69 µM)

CCn1cc(C(=O)O)c(=O)c2ccc(C)nc21 [NALIDIXIC ACID]
MIC [10]: 3 µg/mL (≈ 12.9 µM) | MIC [11]: 32 µg/mL (≈ 138 µM) | MIC [12]: > 256 µg/mL | MIC [1]: > 256 µg/mL | MIC [2]: > 256 µg/mL | MIC [13]: 32 µg/mL (≈ 138 µM) | MIC [3]: > 256 µg/mL | MIC [14]: 8 µg/mL (≈ 34.4 µM) | MIC [15]: 6 µg/mL (≈ 25.8 µM) | MIC [16]: 8 µg/mL (≈ 34.4 µM) | MIC [4]: > 256 µg/mL | MIC [5]: > 256 µg/mL | MIC [17]: > 256 µg/mL | MIC [18]: 32 µg/mL (≈ 138 µM) | MIC [6]: > 256 µg/mL | MIC [19]: > 256 µg/mL | MIC [20]: 4 µg/mL (≈ 17.2 µM) | MIC [21]: 24 µg/mL (≈ 103 µM) | MIC [22]: > 256 µg/mL | MIC [23]: 4 µg/mL (≈ 17.2 µM) | MIC [24]: > 256 µg/mL | MIC [7]: > 256 µg/mL | MIC [25]: 32 µg/mL (≈ 138 µM) | MIC [8]: > 256 µg/mL | MIC [26]: > 256 µg/mL | MIC [9]: > 256 µg/mL | MIC [27]: > 256 µg/mL | MIC [28]: > 256 µg/mL
